Reference: ChEMBL document CHEMBL1649491, “Renal disposition of colistin in the isolated perfused rat kidney” (Antimicrob Agents Chemother, 2009)
Positions of bridges follow the written chain, without caps; N, C: chain ends. Non-standard residues stand in square brackets, D forms with d. Residues, ends and D or L forms follow the SMILES beside them. *: point of attachment. Heptanoyl(6-Me) = CC(C)CCCCC(=O)*; Dab = NCC[C@H](N)C(=O)O

Legend:
Kidney [1] = test: Tubular reabsorption in rat perfused kidney at 2 ug/ml after 5 to 105 mins by LC-MS/MS analysis; assay type: ADME, tissue-based
Procedure, shortened: (§1)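 Isolated perfused kidneys from male Sprague-Dawley rats (400 to 450 g) in a recirculating 160 ml perfusate with [3H]inulin (130 kBq) for GFR. Colistin sulfate bolus gave an initial 2 µg/ml (1.27 µM colistin A+B). Urine was collected in 5-min intervals from 5 to 105 min, with perfusate sampled at midpoints. Colistin A and B were measured by LC-MS/MS. CLR and CR were derived; n = 5, mean ± SD.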

[2] = (§2) Fraction unbound in […] at 1 ug/ml by LC-MS/MS analysis; assay type: ADME, cell-free, Plasma; settings: rat
Procedure, shortened: (§3)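 Unbound fraction was measured in IPK perfusate by ultrafiltration, at colistin sulfate levels approximating initial and end perfusion concentrations. Colistin A and B in ultrafiltrate and unfiltered perfusate were quantified by LC-MS/MS. fu is the ultrafiltrate/perfusate concentration ratio, determined separately for A and B.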

[3] = (§4) Fraction unbound in Sprague-Dawley rat plasma; assay type: ADME, cell-free; settings: Sprague-Dawley
[4] = Drug absorption in rat tubular urine at 2 ug/ml after 5 to 105 mins by LC-MS/MS analysis; assay type: ADME, tissue-based; procedure, shortened: as §1
Kidney [5] = test: Clearance in rat perfused kidney assessed as clearance ratio at 2 ug/ml after 5 to 105 mins by LC-MS/MS analysis; assay type: ADME, tissue-based; procedure, shortened: as §1
[6] = (§5) Clearance in rat perfused kidney at 2 ug/ml after 5 to 105 mins by LC-MS/MS analysis; assay type: ADME, tissue-based; settings: perfused kidney; procedure, shortened: as §1
Plasma [7] = test: as §2; assay type: ADME, cell-free; settings: rat; procedure, shortened: as §3
Plasma [8] = test: as §4; assay type: ADME, cell-free
Kidney [9] = test: as §5; assay type: ADME, tissue-based; settings: in vivo; procedure, shortened: as §1

Row | Activity (Kidney [1]) [%] | fraction unbound at 1 ug/ml [2] | fraction unbound [3] | Activity [4] [%] | Ratio (Kidney [5]) | CL renal at 2 ug/ml [6] [mL/min] | Fu (Plasma [7]) | Fu (Plasma [8]) | CL (Kidney [9]) [mL/min] | Compound
1 | > 90 | 0.6 | 0.52 | > 90 | < 0.1 | 0.028 |  |  |  | CC(C)CCCCC(=O)N[C@@H](CCN)C(=O)N[C@H](C(=O)N[C@@H](CCN)C(=O)N[C@H]1CCNC(=O)[C@H]([C@@H](C)O)NC(=O)[C@H](CCN)NC(=O)[C@H](CCN)NC(=O)[C@H](CC(C)C)NC(=O)[C@@H](CC(C)C)NC(=O)[C@H](CCN)NC1=O)[C@@H](C)O [COLISTIN B] ({Heptanoyl(6-Me)}-[Dab]T[Dab][Dab][Dab][dL]L[Dab][Dab]T; lactam 4-C)
2 | > 90 |  |  | > 90 | < 0.1 |  | 0.41 | 0.36 | 0.028 | COLISTIN
